Bioassay records deposited in PubChem by The Scripps Research Institute Molecular Screening Center.
ROCK2 inh: inhibitors of human ROCK2 kinase, primary screen, biochemical, high-throughput, luminescence. actives 0.35% (n = 60,000). Rho-associated protein kinase 2 (Homo sapiens), O75116. AID 604, 2007. inhibition, % at 6 µM. purified ROCK2, Kinase-Glo ATP depletion luminescence;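 active means inhibition above the screen-wide mean inhibition plus 3 SD, cut at about 18% in these data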;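 further: plate controls were DMSO wells for no effect and Y-27632 control wells after no-enzyme background subtraction for full effect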
SF1 activator: activators of human SF-1, primary screen, cell-based, CHO-K1, Gal4-SF-1 LBD, luciferase luminescence. Steroidogenic factor 1 (Homo sapiens), Q13285. CHO-K1 Gal4-SF-1 LBD luciferase reporter; % increase over DMSO SF-1-specific signal. activation, % at 10 µM. actives 1.9% (n = 65,000);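 active means activation above the mean activation of all tested compounds plus 3 SD, cut at about 50% in these data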
Target sequence (Q13285 whole entry, looked up, the tested form may be a part): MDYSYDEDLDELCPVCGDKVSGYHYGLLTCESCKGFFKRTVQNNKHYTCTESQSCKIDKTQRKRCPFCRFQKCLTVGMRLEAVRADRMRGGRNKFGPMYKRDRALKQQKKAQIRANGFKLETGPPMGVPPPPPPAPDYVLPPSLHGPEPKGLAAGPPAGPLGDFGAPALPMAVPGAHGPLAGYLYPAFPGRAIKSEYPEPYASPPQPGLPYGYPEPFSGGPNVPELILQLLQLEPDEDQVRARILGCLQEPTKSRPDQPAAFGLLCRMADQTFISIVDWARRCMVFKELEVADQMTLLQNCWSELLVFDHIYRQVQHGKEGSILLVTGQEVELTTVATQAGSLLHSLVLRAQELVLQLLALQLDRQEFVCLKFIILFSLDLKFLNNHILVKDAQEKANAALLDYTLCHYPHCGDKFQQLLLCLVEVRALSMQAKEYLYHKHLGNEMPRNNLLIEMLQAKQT
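material = CHO-K1 cells with Gal4–hSF-1 LBD chimera plus Gal4-driven luciferase | compound = 10 µM single point, 1% DMSO | incubation = 20 h compound exposure at 37 °C after 1 h cell settling | measured by = SteadyLite luciferase luminescence | evaluation = percent activation relative to DMSO median and mock-transfected background | control set = DMSO negative control and −SF1 background wells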
MMP-13 inhibitor: human MMP13 inhibitors, primary screen, biochemical, FRET peptide cleavage | Collagenase 3 (Homo sapiens), P45452 | MMP-13 fTHP FRET cleavage, Mca fluorescence | inhibition, % at 4 µM | actives 0.07% (n = 65,000) | AID 570, 2006;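 active means inhibition above the mean of compound-free control plate wells plus 3 SD, cut at about 14% in these data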;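 further: 0% = DMSO wells and 100% = wells with reference MMP-13 inhibitor after basal subtraction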
PKA inh: inhibitors of human PKA kinase activity, primary screen, biochemical, ATP-depletion luminescence, Kemptide substrate | actives 0.1% (n = 65,000) | inhibition, % at 6 µM | cAMP-dependent protein kinase catalytic subunit alpha (Homo sapiens), P17612 | PKA Kemptide phosphorylation, Kinase-Glo ATP luminescence | AID 524, 2006;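 active means inhibition above the screen-wide mean inhibition plus 3 SD, cut at about 21% in these data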
JNK3 inh: JNK3 kinase activity inhibitors, primary screen, biochemical, human, purified enzyme. Mitogen-activated protein kinase 10 (Homo sapiens), P53779. HTS. inhibition, % at 8 µM. actives 0.61% (n = 60,000). AID 746, 2007; in the data active means inhibition above about 17%;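 further: 0% = DMSO and 100% = reference inhibitor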
RORa activator: activators of orphan receptor RORA, primary screen, cell-based, luminescence; CHO-K1 Gal4-RORA LBD luciferase reporter; percent increase over mock-subtracted basal signal; activation, % at 10 µM; Nuclear receptor ROR-alpha (Homo sapiens), P35398; actives 1.5% (n = 65,000); AID 560, 2006;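 active means activation above the mean of all tested compounds plus 3 SD, cut at about 49% in these data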;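 further: 0% = DMSO-treated RORA cells and 100% = added signal equal to DMSO minus mock-transfected cells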
The depositor's hits bear a star; x = not tested or not shown. This is a sample that favours compounds with a hit; in the whole collection about 3.4% have one here.

SMILES | ROCK2 inh | SF1 activator | MMP-13 inhibitor | PKA inh | JNK3 inh | RORa activator
CC(C)OC(=O)c1ccc(NC(=O)C2C3CC4OC(=O)C2C4C3)cc1 (stereo not drawn) | -4.8 | 56.4* | 2.6 | 3.5 | -4.5 | 30.2
CC1(C)Cc2c(C#N)c(N)sc(=S)c2CS1 | 5.2 | -5.2 | -6.3 | 4.4 | -3.1 | -8.4
COc1ccc2[nH]c(=O)c3c(c2c1)OC(C)(C)C=C3 | 22.8* | -25.3 | -11.2 | 15.8 | 4.6 | -57.7
Cc1ccc2cc(CN(CC3CCCO3)C(=O)c3ccco3)c(=O)[nH]c2c1C (stereo not drawn) | -0.3 | 15.2 | -5.9 | 7.5 | 3.5 | 2.3
Cc1c(O)ccc(C(=O)CN2C(=O)c3ccccc3C2=O)c1O | 6.5 | 6.5 | 2.6 | 6.2 | 3.8 | 11.7
Cc1cccc(OCc2nc(-c3nonc3N)no2)c1C | 0.3 | 32.6 | 2.5 | -2.0 | -0.1 | 81.3*
Cc1cc(C(=O)OCC(=O)N2CCc3ccccc32)c(C)o1 | 1.8 | 53.6* | -5.0 | 1.7 | -5.2 | -2.2
Cc1cc(=O)oc2ccc(OCC(=O)N3CCc4ccccc43)cc12 | 4.9 | -2.2 | -5.5 | 4.2 | -5.9 | 2.8
CCOc1ccc2cc(C#N)c(SCC(=O)N3CCOCC3)nc2c1 | -6.8 | 20.9 | -23.4 | -3.0 | -3.3 | 56.2*
c1csc(-c2nc3ccccc3[nH]2)c1 | 3.6 | 94.5* | -76.4 | 6.4 | 1.1 | 43.3
COc1ccc2oc(C(=O)C3CC3)c(NC(=O)CCCN3C(=O)c4ccccc4C3=O)c2c1 | 2.1 | 8.2 | -6.0 | -5.9 | 6.0 | -1.7
COC(=O)c1cc(COC(=O)c2cccnc2SC)oc1C | 6.7 | 5.7 | 2.5 | 6.4 | 2.6 | -10.1
Nc1nonc1-c1noc(COc2ccccc2Cl)n1 | 6.7 | 68.6* | 1.9 | 3.8 | -2.2 | 87.9*
O=C(c1cc2ccccn2n1)N1CCN(Cc2ccccc2)CC1 | -0.8 | 23.9 | -2.1 | -10.7 | -2.7 | 32.0
COCCCNC(CC(=O)Nc1ccc(N(C)C)cc1)C(=O)O (stereo not drawn) | 2.4 | -12.1 | -2.3 | 4.3 | -5.1 | -1.1
CCN(CC)C(=O)c1cc(-c2ccc(Br)cc2)on1 | -2.1 | 55.8* | -8.8 | -5.3 | 0.5 | 17.5
CC1CCN(c2ccc(C(=O)NCCc3ccccc3)cn2)CC1 | -7.2 | 28.4 | -3.4 | -1.9 | -7.7 | 60.2*
Fc1ccc(-c2cc(C(F)(F)F)nc(NCC3CCCO3)n2)cc1 (stereo not drawn) | 0.4 | -15.1 | -2.4 | 0.4 | -5.5 | -1.6
Nc1ccccc1SCc1cn2cccnc2n1 | 4.0 | 10.3 | 8.0 | 8.0 | -6.0 | 18.3
Cc1cccc(N2CCN(C(=O)c3cn(C)c(=O)c4c3c3ccccc3n4C)CC2)c1C | 169.1* | 2.5 | -33.4 | 0.9 | -1.4 | 1.1
Cc1cc(NC(=O)CSc2nc(CCC3CCCC3)nc3ccccc23)no1 | 1.6 | -19.3 | 0.3 | -2.4 | 2.1 | 0.6
COC(=O)c1sccc1NC(=O)C1CC=CCC1C(=O)O (stereo not drawn) | 9.4 | -0.8 | -3.6 | 13.0 | 28.4* | -12.2
O=C(CN1CCOCC1)N1CCN(C(=O)CN2CCOCC2)CC1 | 3.1 | -3.2 | 2.9 | 9.3 | -1.1 | -16.5
COc1ccc(-c2cn3c(C)c(C(=O)N4CCN(c5ccc(OC)cc5)CC4)sc3n2)cc1 | -4.1 | -15.6 | 0.4 | -11.9 | 1.3 | 0.1
O=C1c2ccccc2C(=O)N1CCSc1nncs1 | 2.9 | 12.7 | -4.2 | 5.6 | 2.8 | 0.4
SMILES | ROCK2 inh | SF1 activator | MMP-13 inhibitor | PKA inh | JNK3 inh | RORa activator
COc1ccc(-n2nc(C(=O)NCC(=O)N3CCN(c4ccccn4)CC3)c3ccccc3c2=O)cc1 | 2.7 | 60.5* | -3.1 | 3.2 | 6.7 | 23.4
Cc1cc(N)n2ncc(-c3cccc(Br)c3)c2n1 | 3.4 | 59.3* | -75.6 | 5.3 | 0.3 | 43.6
O=C(CCc1ccc(S(=O)(=O)N2CCOCC2)cc1)OCc1nc2ccccc2s1 | 3.6 | 59.4* | -1.1 | 7.0 | -4.0 | 10.4
O=C(Nc1nc2ccc(Cl)cc2s1)c1ccc(Br)o1 | 6.0 | 47.6 | -4.9 | 4.1 | 1.8 | 54.1*
Cc1nc(-c2ccccc2)nc2[nH]c(=O)n(-c3ccccc3)c(=O)c12 | 6.9 | 35.9 | -2.2 | 1.3 | -5.5 | 60.3*
Fc1ccc(CSc2nnc(-c3cccs3)o2)cc1 | 3.3 | 43.0 | 1.8 | 11.0 | 9.2 | 25.2
Cc1ccc(OCC(O)CN2C(=O)NC(C)(C)C2=O)cc1C (stereo not drawn) | 6.4 | 2.3 | 0.8 | 6.3 | 8.9 | -4.3
O=C(Nc1nncs1)c1ccc(N2C(=O)C3C4C=CC(C4)C3C2=O)cc1 (stereo not drawn) | 5.8 | 37.6 | 1.6 | 5.6 | 17.4* | 16.2
CC1CCCN(c2ccc(C(=O)NCc3cccs3)cn2)C1 (stereo not drawn) | -6.6 | 70.2* | 2.5 | -3.9 | -7.1 | 56.3*
O=C(NCCSc1ccccc1)c1ccccc1 | -2.1 | 40.0 | 5.4 | 3.4 | -0.4 | 31.3
Cc1cc(C(=O)COc2ccc(-c3nnco3)cc2)c(C)n1Cc1ccccc1 | x | 0.3 | -1.1 | 5.9 | x | 15.3
COC(=O)C(NC(=O)c1ccccc1)=C(C)C | 0.8 | -1.6 | 7.4 | 2.6 | -1.4 | 3.5
CC(=O)Nc1cc2nn(-c3ccccc3)nc2cc1Cl | x | 10.7 | -104.2 | 3.2 | x | 13.3
O=C1C(=O)N(CCCn2ccnc2)C(c2cccnc2)/C1=C(/O)c1ccc(Cl)cc1 (stereo not drawn) | 0.9 | -11.8 | 3.0 | -0.5 | -6.1 | 12.4
CN(C)c1ccc(NC(=O)CCCc2ccccc2)cc1 | 10.5 | 39.7 | -1.7 | 8.3 | -10.5 | 49.9*
O=C(CSc1ncnc2nc[nH]c12)N1CCN(c2ccc(Cl)cc2)CC1 | 0.5 | -31.4 | 2.1 | -5.2 | -2.3 | -26.3
COc1ccccc1N1CCN(C(=O)CSc2nc(C)c(Cc3ccccc3)c(=O)[nH]2)CC1 | 4.8 | -4.3 | -3.2 | 9.0 | 3.2 | -14.1
COc1ccc(-c2nc(=S)[nH][nH]2)cc1 | 4.7 | 13.4 | -3.0 | 6.8 | 1.7 | 5.1
CCC(=O)Nc1cccc(NC(=O)c2ccc3c(c2)OCO3)c1 | 3.7 | 19.0 | 2.3 | 9.1 | 2.8 | 19.9
CCOC(=O)CSc1nc2cc(C)ccc2cc1C#N | 0.9 | 85.0* | -1.6 | 8.9 | 1.9 | 71.3*
Fc1ccc(Cc2nnc(-c3cccs3)o2)cc1 | 3.1 | 35.9 | -4.8 | 7.7 | 1.4 | 63.4*
c1ccc2c(c1)CCN(c1nc3cc4c(cc3s1)OCO4)C2 | -1.7 | 20.7 | -0.1 | -1.0 | 0.0 | -0.7
